In ChEMBL document CHEMBL4396873, “Discovery of Potent, Selective, and Short-Acting Peptidic V2 Receptor Agonists” (J Med Chem, 2019):
Numbered stars: 1 amine (or outer) side, 2 acyl side, 3 side chain; on linkers, the order of the positions; unused ones are H or OH. Bridge positions count the residues as written; N and C are the ends. Square brackets hold non-standard residues; d marks the D form. Peptide text beside a SMILES is read from it. * marks the point of attachment. 2Thi = N[C@@H](Cc1cccs1)C(=O)O; X1 = O=C(CCC[*:2])[*:1]; NH(CH2)4NH2 = NCCCCN*

Legend:
[1] = biological target: Oxytocin receptor (Homo sapiens) (UniProt P30559); experiment: Agonist activity at recombinant human oxytocin receptor expressed in HEK293 cells measured after 5 hrs by luciferase reporter gene assay relative to control; settings: read-out: Efficacy
[2] = Protein binding in rat plasma at 200 to 1000 ng/ml measured after 15 mins by UC-LC/MS/MS analysis; format: ADME, cell-free; settings: read-out: PPB (converted)
How it was run: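 Peptide spiked into rat plasma to final 200-1000 ng/mL, incubated 15 min at 37 °C, ultracentrifuged at 773,000 xg for 30 min at 37 °C; middle-layer sample quantified by LC/MS/MS; binding (%) = (Ci − Cm)/Ci × 100; quadruplicate.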

[3] = Clearance in Sprague-Dawley rat at 0.1 mg/kg, iv administered as cassette dose by LC-MS/MS analysis; format: ADME, organism-based; settings: in vivo
[4] = biological target: Oxytocin receptor (Homo sapiens) (UniProt P30559); experiment: Agonist activity at recombinant human oxytocin receptor expressed in HEK293 cells measured after 5 hrs by luciferase reporter gene assay
[5] = Non-renal clearance in nephrectomized Sprague-Dawley rat at 0.1 mg/kg, iv administered as cassette dose by LC-MS/MS analysis; format: ADME, organism-based; settings: in vivo
Vasopressin V1a receptor = Vasopressin V1a receptor (Homo sapiens, UniProt P37288); experiment: Agonist activity at recombinant human V1a receptor expressed in HEK293 cells up to 1000 nM measured after 5 hrs by luciferase reporter gene assay; format: cell-based; settings: hek293, 5 h
Vasopressin V2 receptor = Vasopressin V2 receptor (Homo sapiens, UniProt P30518); experiment: Agonist activity at recombinant human V2 receptor expressed in HEK293 cells measured after 5 hrs by cAMP response element driven luciferase reporter gene assay; format: functional, cell-based
Chain of Vasopressin V2 receptor (P30518 whole entry): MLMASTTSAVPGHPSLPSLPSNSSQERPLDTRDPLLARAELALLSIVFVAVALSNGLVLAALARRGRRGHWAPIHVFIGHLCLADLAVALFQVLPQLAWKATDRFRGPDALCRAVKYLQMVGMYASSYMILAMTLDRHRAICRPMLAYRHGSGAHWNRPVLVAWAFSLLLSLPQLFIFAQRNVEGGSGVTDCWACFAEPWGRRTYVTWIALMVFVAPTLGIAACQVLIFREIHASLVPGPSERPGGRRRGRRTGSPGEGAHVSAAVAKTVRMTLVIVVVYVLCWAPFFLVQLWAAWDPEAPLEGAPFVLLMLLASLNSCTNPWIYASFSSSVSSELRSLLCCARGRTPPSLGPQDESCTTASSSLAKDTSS

Chain of Oxytocin receptor (Homo sapiens) (P30559 whole entry, looked up): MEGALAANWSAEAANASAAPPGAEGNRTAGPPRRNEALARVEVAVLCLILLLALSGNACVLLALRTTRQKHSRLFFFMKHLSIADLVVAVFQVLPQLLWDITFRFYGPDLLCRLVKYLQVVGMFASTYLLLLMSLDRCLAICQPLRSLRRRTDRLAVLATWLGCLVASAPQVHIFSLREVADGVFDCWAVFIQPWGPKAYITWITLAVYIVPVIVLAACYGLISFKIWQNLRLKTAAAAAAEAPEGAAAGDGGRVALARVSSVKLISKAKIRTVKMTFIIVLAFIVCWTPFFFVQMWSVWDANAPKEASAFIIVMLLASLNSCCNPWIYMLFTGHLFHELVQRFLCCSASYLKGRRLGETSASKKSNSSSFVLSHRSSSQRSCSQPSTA
Chain of Vasopressin V1a receptor (P37288 whole entry): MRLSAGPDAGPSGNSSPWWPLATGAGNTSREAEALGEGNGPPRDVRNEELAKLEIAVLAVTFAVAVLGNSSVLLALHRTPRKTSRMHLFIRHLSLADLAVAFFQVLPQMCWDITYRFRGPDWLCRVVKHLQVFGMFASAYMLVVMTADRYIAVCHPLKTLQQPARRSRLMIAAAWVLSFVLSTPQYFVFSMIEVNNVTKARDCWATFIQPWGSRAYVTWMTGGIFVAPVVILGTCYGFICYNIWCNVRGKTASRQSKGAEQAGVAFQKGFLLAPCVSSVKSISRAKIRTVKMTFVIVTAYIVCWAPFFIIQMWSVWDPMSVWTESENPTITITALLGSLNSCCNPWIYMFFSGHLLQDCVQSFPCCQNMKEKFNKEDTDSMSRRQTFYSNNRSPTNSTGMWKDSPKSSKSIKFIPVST

For `CC(C)[C@@H]1NC(=O)[C@H](Cc2cccs2)NC(=O)[C@H](Cc2ccc(O)cc2)NC(=O)CCCSC[C@@H](C(=O)N2CCC[C@H]2C(=O)NCCCCN)NC(=O)[C@H](CC(N)=O)NC1=O` (Y[2Thi]VNCP-{NH(CH2)4NH2}; linker N-5 via X1), the Emax [1] was 28%, the fraction unbound at […] [2] was 0.58 and the clearance [3] was 0.432 L/h/kg. The EC50 [4] was 0.65 µM, the CL [5] was 18% and the Activity (Vasopressin V1a receptor) was “Not Active”. For the same compound, the EC50 (Vasopressin V2 receptor) was 0.00019 µM.
